How the values were obtained:
[1] = Drug level in normal rhesus monkey parietal cortex assessed as standard uptake value at 81.2 MBq, iv after 2.5 mins by microPET; format: ADME, organism-based, Macaca mulatta; details: in vivo
[2] = Drug level in normal rhesus monkey parietal cortex assessed as standard uptake value at 81.2 MBq, iv after 6 mins by microPET; format: ADME, organism-based, Macaca mulatta; details: in vivo, 0.1 h
[3] = Drug level in normal rhesus monkey parietal cortex assessed as standard uptake value at 81.2 MBq, iv after 27.5 mins by microPET; format: ADME, organism-based, Macaca mulatta; details: in vivo
[4] = Biodistribution in NMRI mouse urine at 3.7 MBq/mL, iv after 2 mins by gamma counting; format: ADME, organism-based; details: in vivo
In short: (§1)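 Male NMRI mice (30-40 g) under isoflurane (1.5-2.5% in oxygen) got 0.1 mL of HPLC-purified tracer diluted with 0.9% NaCl to 3.7 MBq/mL (ethanol ≤10%) via tail vein. Mice were decapitated at 2 or 60 min p.i., and organs, blood and urine were weighed and γ-counted. Values are background-corrected %ID or %ID/g, with blood mass taken as 7% of body mass.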

[5] = Biodistribution in NMRI mouse urine at 3.7 MBq/mL, iv after 60 mins by gamma counting; format: ADME, organism-based; details: in vivo, 1 h; in short: as §1
[6] = Biodistribution in NMRI mouse spleen/pancreas at 3.7 MBq/mL, iv after 60 mins by gamma counting; format: ADME, organism-based; details: in vivo, 1 h; in short: as §1
[7] = Drug level in NMRI mouse spleen/pancreas assessed as standard uptake value at 3.7 MBq/mL, iv after 60 mins by gamma counting; format: ADME, organism-based; details: in vivo, 1 h
In short: (§2)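 Male NMRI mice (30-40 g) were anaesthetised with isoflurane. Each received 0.1 mL of HPLC-purified tracer, diluted in 0.9% NaCl to 3.7 MBq/mL (ethanol ≤10%), via a tail vein. Mice were decapitated at 2 or 60 min. Organs were dissected, weighed and γ-counted with background correction. SUV = (organ cpm/organ weight)/(total recovered counts/body weight). Blood mass was taken as 7% of body mass.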

Lung = assay: Biodistribution in NMRI mouse lung assessed per gram of tissue at 3.7 MBq/mL, iv after 2 mins by gamma counting; format: ADME, organism-based; details: in vivo; in short: as §1
Heart = assay: Biodistribution in NMRI mouse heart at 3.7 MBq/mL, iv after 2 mins by gamma counting; format: ADME, organism-based; details: in vivo; in short: as §1
Stomach [8] = assay: Biodistribution in NMRI mouse stomach at 3.7 MBq/mL, iv after 2 mins by gamma counting; format: ADME, organism-based; details: in vivo; in short: as §1
Stomach [9] = assay: Biodistribution in NMRI mouse stomach at 3.7 MBq/mL, iv after 60 mins by gamma counting; format: ADME, organism-based; details: in vivo, 1 h; in short: as §1
[10] = Drug level in NMRI mouse cerebrum assessed as standard uptake value at 3.7 MBq/mL, iv after 60 mins by gamma counting; format: ADME, organism-based; details: in vivo, 1 h; in short: as §2
Blood [11] = assay: Biodistribution in NMRI mouse blood assessed per gram of tissue at 3.7 MBq/mL, iv after 2 mins by gamma counting; format: ADME, organism-based; details: in vivo; in short: as §1
Blood [12] = assay: Drug level in NMRI mouse blood assessed as standard uptake value at 3.7 MBq/mL, iv after 2 mins by gamma counting; format: ADME, organism-based; details: in vivo; in short: as §2
[13] = Drug level in normal rhesus monkey thalamus assessed as standard uptake value at 81.2 MBq, iv after 3.5 mins by microPET; format: ADME, organism-based, Macaca mulatta; details: in vivo
[14] = Drug level in normal rhesus monkey cerebellum assessed as standard uptake value at 81.2 MBq, iv after 175 mins by microPET; format: ADME, organism-based, Macaca mulatta; details: in vivo
In short: (§3)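 One normal rhesus monkey, each tracer given iv via the vena saphena (81.2, 96.3 or 109.4 MBq), with 1 day between tracer injections. Dynamic brain μPET over 180 min used frames of 5 × 60 s, 5 × 120 s, 9 × 300 s and 12 × 600 s. Images were reconstructed by filtered back projection with a RAMP filter. Regional time-activity curves were expressed as SUV.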

[15] = Drug level in normal rhesus monkey frontal cortex assessed as standard uptake value at 81.2 MBq, iv after 14 mins by microPET; format: ADME, organism-based, Macaca mulatta; details: in vivo
[16] = Drug level in normal rhesus monkey parietal cortex assessed as standard uptake value at 96.3 MBq, iv after 42.5 mins by microPET; format: ADME, organism-based, Macaca mulatta; details: in vivo
[17] = Drug level in normal rhesus monkey parietal cortex assessed as standard uptake value at 96.3 MBq, iv after 175 mins by microPET; format: ADME, organism-based, Macaca mulatta; details: in vivo
[18] = Drug level in normal rhesus monkey thalamus assessed as standard uptake value at 96.3 MBq, iv after 2.5 mins by microPET; format: ADME, organism-based, Macaca mulatta; details: in vivo
[19] = Drug level in normal rhesus monkey thalamus assessed as standard uptake value at 96.3 MBq, iv after 47.5 mins by microPET; format: ADME, organism-based, Macaca mulatta; details: in vivo
[20] = Drug level in normal rhesus monkey thalamus assessed as standard uptake value at 96.3 MBq, iv after 52.5 mins by microPET; format: ADME, organism-based, Macaca mulatta; details: in vivo, 0.875 h
[21] = Drug level in normal rhesus monkey cerebellum assessed as standard uptake value at 96.3 MBq, iv after 10 mins by microPET; format: ADME, organism-based, Macaca mulatta; details: in vivo; in short: as §3
[22] = Drug level in normal rhesus monkey pons assessed as standard uptake value at 96.3 MBq, iv after 12 mins by microPET; format: ADME, organism-based, Macaca mulatta; details: in vivo, 0.2 h
[23] = Drug level in normal rhesus monkey pons assessed as standard uptake value at 96.3 MBq, iv after 85 mins by microPET; format: ADME, organism-based, Macaca mulatta; details: in vivo
[24] = Drug level in normal rhesus monkey frontal cortex assessed as standard uptake value at 96.3 MBq, iv after 115 mins by microPET; format: ADME, organism-based, Macaca mulatta; details: in vivo
[25] = Drug level in normal rhesus monkey thalamus assessed as standard uptake value at 109.4 MBq, iv after 117 mins by microPET; format: ADME, organism-based, Macaca mulatta; details: in vivo, 1.95 h
[26] = Drug level in normal rhesus monkey pons assessed as standard uptake value at 109.4 MBq, iv after 123 mins by microPET; format: ADME, organism-based, Macaca mulatta; details: in vivo, 2.05 h
[27] = Drug level in normal rhesus monkey white matter assessed as standard uptake value at 109.4 MBq, iv after 117 mins by microPET; format: ADME, organism-based, Macaca mulatta; details: in vivo, 1.95 h
[28] = Drug level in normal rhesus monkey frontal cortex assessed as standard uptake value at 109.4 MBq, iv after 129 mins by microPET; format: ADME, organism-based, Macaca mulatta; details: in vivo, 2.15 h
[29] = Drug level in normal rhesus monkey cerebellum assessed as standard uptake value at 152.9 MBq, iv after 65 mins by microPET; format: ADME, organism-based, Macaca mulatta; details: in vivo
In short: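 One normal rhesus monkey received each tracer via the vena saphena, with 1 day between injections. Dynamic μPET ran 180 min for 18F tracers (5×60 s, 5×120 s, 9×300 s, 12×600 s) and 90 min for the 11C tracer (5×60 s, 5×120 s, 9×300 s, 3×600 s). Filtered back-projection reconstruction (RAMP filter) was used. Time-activity curves were drawn to give regional SUV.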

[30] = Drug level in normal rhesus monkey frontal cortex assessed as standard uptake value at 152.9 MBq, iv after 22.5 mins by microPET; format: ADME, organism-based, Macaca mulatta; details: in vivo, 0.375 h
In short: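 Single normal rhesus monkey; tracer given iv via the vena saphena, 1 day apart from the other tracer injections. Dynamic μPET ran 90 min (5×60 s, 5×120 s, 9×300 s, 3×600 s). Images were reconstructed by filtered back projection with a RAMP filter. Regional time-activity curves were expressed as SUV.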

[31] = Drug level in normal rhesus monkey white matter assessed as standard uptake value at 152.9 MBq, iv after 3.5 mins by microPET; format: ADME, organism-based, Macaca mulatta; details: in vivo
[32] = Drug level in normal rhesus monkey thalamus assessed as standard uptake value at 152.9 MBq, iv after 32.5 mins by microPET; format: ADME, organism-based, Macaca mulatta; details: in vivo

| Drug uptake [4] [%] | Drug uptake [5] [%] | Drug uptake [6] [%] | SUV [7] | Drug uptake (Lung) [%] | Drug uptake (Heart) [%] | Drug uptake (Stomach [8]) [%] | Drug uptake (Stomach [9]) [%] | SUV [10] | Drug uptake (Blood [11]) [%] | SUV (Blood [12]) | Compound | further results |
| --- | --- | --- | --- | --- | --- | --- | --- | --- | --- | --- | --- | --- |
| 0.2 | 13 | 0.3 | 0.3 | 7.3 | 0.8 | 2.3 | 1.6 | 0.48 | 0.7 | 0.2 | CNc1ccc2nc(-c3ccc([18F])cc3)sc2c1 | SUV [1]: 4.252; SUV [2]: 4.972; SUV [3]: 4.303; SUV [13]: 3.83; SUV [14]: 1.384; SUV [15]: 6.096 |
| 0.1 | 7.6 | 0.3 | 0.4 | 8 | 1.2 | 1.4 | 1.2 | 0.72 | 1.1 | 0.4 | CN(C)c1ccc2nc(-c3ccc([18F])cc3)sc2c1 | SUV [16]: 1.79; SUV [17]: 1.17; SUV [18]: 1.52; SUV [19]: 2.25; SUV [20]: 2.26; SUV [21]: 1.69; SUV [22]: 1.55; SUV [23]: 2.06; SUV [24]: 1.66 |
| 0.2 | 4.9 | 0.3 | 0.3 | 8.9 | 0.7 | 1.6 | 0.6 | 0.31 | 2.4 | 0.8 | Nc1ccc2nc(-c3ccc([18F])cc3)sc2c1 | SUV [25]: 4.66; SUV [26]: 4.99; SUV [27]: 3.71; SUV [28]: 4.06 |
| 0.2 | 24.4 | 0.1 | 0.2 | 3.6 | 0.6 | 1.1 | 0.3 | 0.22 | 3.1 | 1.13 | [11CH3]Nc1ccc(-c2nc3ccc(O)cc3s2)cc1 [PITTSBURGH COMPOUND B] | SUV [29]: 0.723; SUV [30]: 1.373; SUV [31]: 1.053; SUV [32]: 1.517 |

From ChEMBL document CHEMBL1154674, “Synthesis and evaluation of three 18F-labeled aminophenylbenzothiazoles as amyloid imaging agents” (J Med Chem, 2009)
